XiGFP reactiv = activators of inactive X chromosome reactivation, primary screen, imaging, XiGFP fibroblasts, GFP high-content imaging, set 2 | activation, % at 7.58 µM | XiGFP mouse fibroblasts, % GFP-positive cells imaging, 3 d; cells co-treated with 5-aza-dC sensitizer; scaled so ellipticine positive control = 100% | 360,000 compounds, 0.055% hits;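 active = mean normalized replicate activation at least 10% and every replicate at or above 10%; inconclusive = only one of the two criteria met; inactive = mean below 10% and not all replicates reach 10%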
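Assay system: SV40-immortalized XiGFP fibroblast cells, line 68-5-11; buffer or medium: DMEM plus 5-aza-dC sensitizer; compound: one concentration, pinned; timing: compounds 3 days, fix/stain 15 min at room temperature; benchmarks: positive control ellipticine, 6 µM final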
Wnt bcat act = Wnt/beta-catenin pathway activators, primary screen, cell-based, plate reader, single point; 300,000 compounds, 1.2% hits; activation, % at 9.35 µM; AID 743398, 2014; Wnt/beta-catenin reporter cell assay, activator; in the data active = activation above about 30%, passing the limit was not always enough; inconclusive = no clear call, values can overlap the other calls
Vif imaging = HIV Vif self-association inhibitors, primary screen, imaging, HEK293T, single point; HEK293T cells, Vif self-association by quenched fluorescence, 24 h; inhibition, % at 7.49 µM; 340,000 compounds, 0.35% hits; in the data active = inhibition above about 50%, passing the limit was not always enough; inconclusive = no clear call, values can overlap the other calls; inactive = below about 31%
esBAF inh = Bmi1 luciferase reporter increase in mESCs, primary screen, esBAF inhibitor project, mouse ES cells, Bmi1 luciferase knock-in, single point | 24 h; 100% = twice the neutral-well signal | reporter increase, % at 12.5 µM | 350,000 compounds, 2% hits; in the data active = activation above about 40%; inconclusive = no clear call, values can overlap the other calls;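 also: a rise in the Bmi1 reporter signal indicates esBAF inhibition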
MITF TRPM1 HTS = activators of MITF-driven TRPM1 promoter reporter, primary screen, cell-based, SK-MEL-5, luciferase, single point; 300,000 compounds, 0.75% hits; activation, % at 12.5 µM; SK-MEL-5 TRPM1-promoter luciferase, 24 h; % of positive control, neutral wells = 0;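 active = mean activation of at least 80% with every replicate also reaching 80%; inconclusive = mean reaches 80% but some replicate falls short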
Hits are given with their value; i = inactive; ? = inconclusive; nt = no result shown. In the library only some 2.6% were active in any assay of this set; here they are far more common.

SMILES	XiGFP reactiv	Wnt bcat act	Vif imaging	esBAF inh	MITF TRPM1 HTS
CC=Cc1ccc2n(c1=O)C[C@@H]1[C@@H](CO)[C@H](C(=O)NCCC)N(C(=O)C3CCOCC3)[C@H]21 (mixture of isomers)	i	nt	nt	i	nt
COc1ccc2c3c(n(C)c2c1)[C@@H](CO)N(C(=O)C1CCC1)CC31CN(C(=O)Nc2cccc(F)c2)C1	i	nt	nt	nt	nt
COc1ccc(CN(C)C[C@H]2Oc3c(NC(=O)CCCCCC(=O)Nc4ccccc4N)cccc3C(=O)N([C@@H](C)CO)C[C@@H]2C)cc1	i	nt	nt	nt	nt
COc1ccc(NC(=O)Nc2ccc3c(c2)C(=O)N([C@H](C)CO)C[C@@H](C)[C@@H](CN(C)Cc2ccc4c(c2)OCO4)OCCCC[C@@H](C)O3)cc1	i	nt	nt	i	nt
COc1ccc(NC(=O)c2coc(C)c2)cc1	i	i	i	74	nt
CC(=O)c1ccc(Nc2nc(N3CCOCC3)nc(N3CCOCC3)n2)cc1	i	i	i	44.0	i
Cc1cccc(C)c1NC(=O)/C(C#N)=C/c1ccc(-c2ccc(C(=O)O)cc2)o1	i	i	i	128	nt
O=C(O)c1ccc(/C=C/c2ccc3cccc(O)c3n2)cc1	i	i	i	104.1	?
C[C@H]1CCCCO[C@@H](CN(C)S(=O)(=O)c2cn(C)cn2)[C@@H](C)CN([C@@H](C)CO)C(=O)c2cc(NC(=O)C3CCCCC3)ccc2O1	i	nt	nt	i	nt
C[C@@H]1CCCCO[C@H](CN(C)Cc2ccc(C(=O)O)cc2)[C@@H](C)CN([C@@H](C)CO)C(=O)c2cc(N(C)C)ccc2O1	i	nt	nt	i	nt
O=C(C[C@@H]1CC[C@H](NC(=O)Cc2ccccn2)[C@@H](CO)O1)NCCc1ccncc1	i	nt	nt	i	nt
O=C(Nc1ccc(-c2ccc3nncn3n2)cc1)C1CCCC1	i	44	i	i	i
Cc1c(C(=O)Nc2cccc([N+](=O)[O-])c2)csc1-c1ccccc1	nt	nt	i	49.7	i
COc1cccc(NC(=O)N2CC3(C2)[C@@H](c2ccccc2)[C@@H](CO)N3C(=O)C2CCC2)c1	i	nt	nt	nt	nt
CC1=NN(C(N)=S)C(=O)C1N=Nc1ccc(F)cc1 (centres undefined)	i	i	i	68	i
COc1ccc(NC(=O)N(C)C[C@H]2Oc3c(NC(=O)NC(C)C)cccc3C(=O)N([C@H](C)CO)C[C@H]2C)cc1	i	nt	nt	i	nt
COc1cc2ccccc2cc1C(=O)Nc1ccc(C)cc1	i	i	i	46	nt
C[C@H](CO)N1C[C@H](C)[C@@H](CN(C)S(=O)(=O)c2cccs2)Oc2ncc(C#CCC3CCCC3)cc2C1=O	i	nt	nt	i	nt
O=C(C[C@@H]1C=C[C@@H](NC(=O)c2ccncc2)[C@@H](CO)O1)Nc1ccc(-c2ccccc2)cc1	i	nt	nt	nt	nt
Clc1ccc(CSc2snnc2-c2ccccc2)c(Cl)c1	nt	38	i	?	nt
CC1CCCN(CCOc2ccc3ccccc3c2Br)C1 (centres undefined)	i	i	i	nt	96
O=C(Cc1ccc(-c2ccccc2)cc1)Nc1ccccn1	i	i	i	43	i
O=C(NC(=S)NC1CCN(Cc2ccccc2)CC1)c1ccc(F)cc1	i	i	i	i	i
C=CCOc1ccc(/C=N/Nc2ccccn2)cc1OC	i	i	i	64.1	?
Nc1ccc(-c2cc(N)n(-c3ccccc3)n2)cc1	nt	nt	i	i	i
SMILES	XiGFP reactiv	Wnt bcat act	Vif imaging	esBAF inh	MITF TRPM1 HTS
c1cncc(-c2nnc(-c3cccnc3)nn2)c1	nt	i	i	i	nt
O=C(Nc1ccc(F)cc1)Nc1ccc2c(c1)CCC2	i	?	nt	nt	?
O=C(Nc1ccc(CSc2ccccc2)cc1)c1ccco1	i	i	i	52	i
S=C(NCCc1ccc(Cl)cc1)NC1CCCC1	i	i	i	nt	i
COC(=O)c1sccc1-c1ccc(C(=O)Nc2cccc(Cl)c2)o1	nt	nt	i	51	nt
Cc1ccccc1-c1cnc2c(c1)C(=O)N([C@@H](C)CO)C[C@H](C)[C@@H](CN(C)Cc1ccncc1)O2	i	nt	nt	i	nt
Cc1ccc(C)c(N=Nc2ccc(O)c3ncccc23)c1	i	i	i	nt	i
CCCNC(=O)C[C@H]1CC[C@H]2[C@@H](COC[C@H](O)CN2C(=O)c2ccccn2)O1	i	nt	nt	i	nt
CC(=O)N(C)C[C@H]1Oc2ncc(-c3ccc(F)cc3)cc2C(=O)N([C@@H](C)CO)C[C@@H]1C	i	nt	nt	i	nt
Cc1cc(C)nc(/N=C(\N)Nc2ccc(C)c([N+](=O)[O-])c2)n1	nt	nt	i	i	nt
CC(=O)c1ccc(OCc2cc(C(=O)N(C)CCOc3ccc(C)cc3)no2)cc1	i	i	i	nt	116.0
CC1=NN(C(N)=S)C(=O)C1N=Nc1cccc(C(=O)O)c1 (centres undefined)	i	i	i	i	nt
CC12CCC(C(=O)NCCc3ccccc3)(OC1=O)C2(C)C (centres undefined)	i	i	52	nt	i
Brc1c(CSc2nc3ccccc3o2)nc2ncccn12	nt	48.5	i	i	nt
Oc1ccc(/C=C/c2ccc3cccc(O)c3n2)cc1Br	i	i	i	77.4	i
COc1ccccc1NC(=O)N[C@H]1CC[C@H](CCNC(=O)c2ccc3c(c2)OCO3)O[C@H]1CO	i	nt	nt	i	nt
CC(C)NC(=O)N(C)C[C@@H]1Oc2ccc(N(C)C)cc2C(=O)N([C@H](C)CO)C[C@@H]1C	i	nt	nt	i	nt
C[C@@H]1CN([C@@H](C)CO)C(=O)c2cccc(NC(=O)C3CCCCC3)c2O[C@H]1CN(C)S(=O)(=O)c1cn(C)cn1	i	nt	nt	i	nt
COc1ccc2cc(-c3[nH]ncc3CN3CCCCO3)ccc2c1	i	i	i	56.4	i
O=C1/C(=C\c2ccco2)CCC/C1=C\c1ccco1	i	nt	i	77	i
O=C(c1cccnc1)N1CC2(C1)[C@H](c1ccccc1)[C@H](CO)N2Cc1ccncc1	i	nt	nt	nt	nt
O=C(Cc1ccccc1)N1CC[C@@H]2[C@H]1c1cc(Br)ccc1N[C@@H]2CO	i	nt	nt	i	nt
Cc1ccc(NC(=O)c2cc(C)nc3ccccc23)cc1	i	i	i	i	nt
O=C(Nc1ccc(F)cc1F)NC1CC1	i	i	i	nt	i
CC(C)(C)n1cnc2cc(NCc3cccs3)ccc21	i	i	i	51.8	i
SMILES	XiGFP reactiv	Wnt bcat act	Vif imaging	esBAF inh	MITF TRPM1 HTS
COc1ccc(C2Nc3ccccc3C(=O)N2c2ccc(C)cc2)cc1COc1ccccn1 (centres undefined)	nt	nt	i	nt	i
Cc1ccc(NC(=O)c2ccc3nc[nH]c3c2)cc1C	i	i	i	88.5	i
COc1ccc(-c2cc3nc[nH]c(=O)c3s2)cc1	nt	34	i	i	i
CCCCCn1c(-c2ccco2)nc2nc3ccccc3nc21	nt	nt	i	i	i
CC(C)CC(=O)Nc1ccc2oc(-c3cccnc3)nc2c1	nt	nt	i	50	i
CN(C)c1ccc(NC(=O)c2ccc3nc[nH]c3c2)cc1	i	i	i	47.6	i
O=C(/C=C/c1cccs1)c1ccc(N2CCOCC2)cc1	i	i	i	52.2	i
CO[C@H]1CN(C)C(=O)c2cc(NC(=O)Nc3ccc4c(c3)OCO4)ccc2OC[C@@H](C)NC[C@H]1C	i	nt	nt	51	nt
